Assay results as given in ChEMBL document CHEMBL4732146, “Nitric oxide-donating and reactive oxygen species-responsive prochelators based on 8-hydroxyquinoline as anticancer agents” (Eur J Med Chem, 2021).
Activity calls are given as the source filed them. The rule behind the calls is not given here.

What was measured:
[1] = Drug metabolism in human SW1990 cells assessed as nitric oxide release at 12 uM measured after 24 hrs by DAF-FM DA probe based flow cytometry; format: ADME, cell-based; settings: sw1990, 24 h
Outline: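 SW1990 cells at 80% confluence loaded with 5 µM DAF-FM DA for 20 min at 37 °C, rinsed, then incubated with compound. Optional 1 h pretreatment with 50 µM carboxyl-PTIO before 12 µM treatment. Fluorescence read by flow cytometry (ex 495 / em 515 nm). Mean ± SD, n = 3.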

[2] = system: SW1990; test: Cytotoxicity against human SW1990 cells assessed as reduction in cell viability at 10 to 20 uM measured after 48 hrs by MTT assay; format: functional, cell-based; settings: dose 10-20 µM
Outline: (§1)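 MTT assay with 48 h compound exposure at 10 or 20 µM. Cells seeded 6 × 10⁴ per well and grown 24 h beforehand. MTT 4 h, DMSO solubilisation, A490 read. Percent cell death given as mean ± SD, n = 3.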

[3] = system: SW1990; test: Induction of apoptosis in human SW1990 cells at 12 uM measured after 24 hrs by Annexin V-FITC/propidium iodide staining based flow cytometry; format: functional, cell-based
Outline: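 SW1990 cells seeded 5 × 10⁵ per well and grown 24 h, then treated 24 h at 8 or 12 µM. Optional 1 h pretreatment with 20 mM NAC or 50 µM carboxyl-PTIO before 12 µM treatment. Cells stained with annexin V-FITC 15 min and PI 5 min at room temperature in the dark, then analysed by flow cytometry. Mean ± SD, n = 3.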

[4] = system: SW1990; test: Cytotoxicity against human SW1990 cells assessed as reduction in cell viability measured after 48 hrs in presence of CuCl2 by MTT assay; format: functional, cell-based; settings: SW1990, 48 h
Outline: (§2)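 Cells seeded 6 × 10⁴ per well, cultured 24 h at 37 °C under 5% CO₂, then exposed to compound for 48 h, with or without 50 µM CuCl₂ or FeCl₃ co-incubation. MTT added for 4 h at 37 °C, formazan dissolved in DMSO, A490 read. IC50 reported as mean (SD), n = 3.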

[5] = system: SW1990; test: Cytotoxicity against human SW1990 cells assessed as reduction in cell viability measured after 48 hrs in presence of FeCl3 by MTT assay; format: functional, cell-based; settings: SW1990, 48 h; outline: as §2
[6] = system: HepG2; test: Cytotoxicity against human HepG2 cells assessed as reduction in cell viability measured after 48 hrs by MTT assay; format: functional, cell-based; settings: HepG2, 48 h; outline: as §2
[7] = system: SW1990; test: Cytotoxicity against human SW1990 cells assessed as reduction in cell viability measured after 48 hrs by MTT assay; format: functional, cell-based; settings: SW1990, 48 h; outline: as §2
[8] = system: PC-3; test: Cytotoxicity against human PC-3 cells assessed as reduction in cell viability measured after 48 hrs in presence of FeCl3 by MTT assay; format: functional, cell-based; settings: PC-3, 48 h; outline: as §2
[9] = system: PC-3; test: Cytotoxicity against human PC-3 cells assessed as reduction in cell viability measured after 48 hrs by MTT assay; format: functional, cell-based; settings: PC-3, 48 h; outline: as §2
[10] = Metal chelating activity assessed as compound-Fe3+ complex formation measured after 40 mins by calcein dye based fluorescence assay; settings: dose 10-50 µM
Outline: (§3)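 Calcein (10 µM) in 50 mM HEPES was quenched by 10 µM CuCl₂ (or FeCl₃ for the Fe³⁺ arm). Chelator was added from DMSO stock to a final 10 or 50 µM and incubated 40 min at room temperature. Recovery rate was calculated from fluorescence (λex 485 / λem 520 nm); n = 3.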

[11] = system: A549; test: Cytotoxicity against human A549 cells assessed as reduction in cell viability measured after 48 hrs by MTT assay; format: functional, cell-based; settings: A549, 48 h
[12] = system: PANC-1; test: Cytotoxicity against human PANC-1 cells assessed as reduction in cell viability measured after 48 hrs in presence of CuCl2 by MTT assay; format: functional, cell-based; settings: PANC-1, 48 h; outline: as §2
[13] = Drug metabolism in human SW1990 cells assessed as nitric oxide release at 10 uM measured after 8 hrs by Griess assay; format: ADME, cell-based; settings: sw1990, 8 h
Outline: (§4)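 Cells exposed 8 h to 10 µM compound. Nitrite measured by Griess reagent kit at 540 nm against a NaNO₂ calibration curve. Mean ± SD, n = 3.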

[14] = system: A549; test: Cytotoxicity against human A549 cells assessed as reduction in cell viability measured after 48 hrs in presence of FeCl3 by MTT assay; format: functional, cell-based; settings: A549, 48 h
[15] = system: HeLa; test: Cytotoxicity against human HeLa cells assessed as reduction in cell viability measured after 48 hrs by MTT assay; format: functional, cell-based
[16] = Drug metabolism in human PANC-1 cells assessed as nitric oxide release at 10 uM measured after 8 hrs by Griess assay; format: ADME, cell-based; settings: panc-1, 8 h; outline: as §4
[17] = system: HCT-116; test: Cytotoxicity against human HCT-116 cells assessed as reduction in cell viability measured after 48 hrs by MTT assay; format: functional, cell-based; settings: HCT-116, 48 h; outline: as §2
[18] = Cytotoxicity against human H6C7 cells assessed as reduction in cell viability measured after 48 hrs by MTT assay; format: cell-based; settings: H6C7, 48 h; outline: as §2
[19] = system: HeLa; test: Cytotoxicity against human HeLa cells assessed as reduction in cell viability at 10 to 20 uM measured after 48 hrs by MTT assay; format: functional, cell-based; settings: dose 10-20 µM
[20] = Metal chelating activity assessed as compound-Cu2+ complex formation measured after 40 mins by calcein dye based fluorescence assay; settings: dose 10-50 µM; outline: as §3
[21] = system: PANC-1; test: Cytotoxicity against human PANC-1 cells assessed as reduction in cell viability at 20 uM measured after 48 hrs by MTT assay relative to control; format: functional; outline: as §1
[22] = system: MCF7; test: Cytotoxicity against human MCF7 cells assessed as reduction in cell viability at 10 to 20 uM measured after 48 hrs by MTT assay; format: functional, cell-based; settings: dose 10-20 µM; outline: as §1
[23] = system: HeLa; test: Cytotoxicity against human HeLa cells assessed as reduction in cell viability measured after 48 hrs in presence of FeCl3 by MTT assay; format: functional, cell-based
[24] = system: MCF7; test: Cytotoxicity against human MCF7 cells assessed as reduction in cell viability measured after 48 hrs by MTT assay; format: functional, cell-based; settings: MCF7, 48 h; outline: as §2
[25] = system: PANC-1; test: Cytotoxicity against human PANC-1 cells assessed as reduction in cell viability measured after 48 hrs by MTT assay; format: functional, cell-based; settings: PANC-1, 48 h; outline: as §2
[26] = system: HeLa; test: Cytotoxicity against human HeLa cells assessed as reduction in cell viability measured after 48 hrs in presence of CuCl2 by MTT assay; format: functional, cell-based
[27] = system: HepG2; test: Cytotoxicity against human HepG2 cells assessed as reduction in cell viability measured after 48 hrs in presence of FeCl3 by MTT assay; format: functional, cell-based; settings: HepG2, 48 h; outline: as §2
[28] = system: HCT-116; test: Cytotoxicity against human HCT-116 cells assessed as reduction in cell viability measured after 48 hrs in presence of CuCl2 by MTT assay; format: functional, cell-based; settings: HCT-116, 48 h; outline: as §2
[29] = system: HepG2; test: Cytotoxicity against human HepG2 cells assessed as reduction in cell viability measured after 48 hrs in presence of CuCl2 by MTT assay; format: functional, cell-based; settings: HepG2, 48 h; outline: as §2
[30] = system: PANC-1; test: Cytotoxicity against human PANC-1 cells assessed as reduction in cell viability at 10 uM measured after 48 hrs by MTT assay; format: functional, cell-based; outline: as §1
[31] = system: HepG2; test: Cytotoxicity against human HepG2 cells assessed as reduction in cell viability at 10 to 20 uM measured after 48 hrs by MTT assay; format: functional, cell-based; settings: dose 10-20 µM; outline: as §1
[32] = system: PC-3; test: Cytotoxicity against human PC-3 cells assessed as reduction in cell viability measured after 48 hrs in presence of CuCl2 by MTT assay; format: functional, cell-based; settings: PC-3, 48 h; outline: as §2
[33] = system: HCT-116; test: Cytotoxicity against human HCT-116 cells assessed as reduction in cell viability measured after 48 hrs in presence of FeCl3 by MTT assay; format: functional, cell-based; settings: HCT-116, 48 h; outline: as §2
[34] = system: A549; test: Cytotoxicity against human A549 cells assessed as reduction in cell viability at 10 to 20 uM measured after 48 hrs by MTT assay; format: functional, cell-based; settings: dose 10-20 µM
[35] = system: MCF7; test: Cytotoxicity against human MCF7 cells assessed as reduction in cell viability measured after 48 hrs in presence of CuCl2 by MTT assay; format: functional, cell-based; settings: MCF7, 48 h; outline: as §2
[36] = Cytotoxicity against human RWPE2 cells assessed as reduction in cell viability measured after 48 hrs by MTT assay; format: cell-based; settings: RWPE2, 48 h; outline: as §2
[37] = system: PANC-1; test: Cytotoxicity against human PANC-1 cells assessed as reduction in cell viability measured after 48 hrs in presence of FeCl3 by MTT assay; format: functional, cell-based; settings: PANC-1, 48 h; outline: as §2
[38] = system: A549; test: Cytotoxicity against human A549 cells assessed as reduction in cell viability measured after 48 hrs in presence of CuCl2 by MTT assay; format: functional, cell-based; settings: A549, 48 h
[39] = system: MCF7; test: Cytotoxicity against human MCF7 cells assessed as reduction in cell viability measured after 48 hrs in presence of FeCl3 by MTT assay; format: functional, cell-based; settings: MCF7, 48 h; outline: as §2

## O=C(NCCCOc1nonc1S(=O)(=O)c1ccccc1)c1ccc2cccc(OCc3ccc(B(O)O)cc3)c2n1
[1]
  Drug metabolism: Metabolite_Notdetected
[2]
  Activity: inactive
[3]
  Activity: Active

## O=C(NCCCOc1no[n+]([O-])c1S(=O)(=O)c1ccccc1)c1ccc2cccc(O)c2n1
[4]
  IC50: 1470 nM
[5]
  IC50: 12.1 µM
[6]
  IC50: 17.9 µM
[7]
  IC50: 9.24 µM
[8]
  IC50: 17.1 µM
[9]
  IC50: 11.7 µM
[10]
  Activity: Dose-dependent effect
[11]
  IC50: 13.8 µM
[12]
  IC50: 860 nM
[13]
  Drug metabolism: Metabolite_Detected
[14]
  IC50: 17.9 µM
[15]
  IC50: 28.7 µM
[16]
  Drug metabolism: Metabolite_Detected
[17]
  IC50: 14.6 µM
[18]
  IC50: 9.05 µM
[19]
  Activity: Active
[20]
  Activity: Dose-dependent effect
[21]
  Activity: 75.2%
[22]
  Activity: Active
[23]
  IC50: 33.2 µM
[24]
  IC50: 13.4 µM
[25]
  IC50: 7.54 µM
[26]
  IC50: 9.56 µM
[27]
  IC50: 22.4 µM
[28]
  IC50: 5.2 µM
[29]
  IC50: 6.32 µM
[30]
  Activity: Active
[31]
  Activity: Active
[32]
  IC50: 5.63 µM
[33]
  IC50: 20.1 µM
[34]
  Activity: Active
[35]
  IC50: 3.23 µM
[36]
  IC50: 8.77 µM
[37]
  IC50: 13.9 µM
[38]
  IC50: 4.68 µM
[39]
  IC50: 18.2 µM
